Assay [1] can be described thus: DPPH free-radical scavenging. As to conditions: DPPH 0.025 mg mL–1 in methanol, 100 μM test compound, 517 nm. An outline of the steps:
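Test compound mixed with methanolic DPPH and read spectrophotometrically. Percent scavenging is calculated from absorbance of sample relative to control. Ascorbic acid is the positive control.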
(Loss of DPPH colour is used to gauge radical scavenging.)

The target of assay [2] is ALR2 (Homo sapiens, UniProt P15121). In words: ALR2 in vitro enzyme inhibition assay. The settings on record: for selectivity of inhibition, ALR2 versus ALR1 (in words): judged from ALR1 and ALR2 in vitro inhibition data. In kind it is biochemical.
Assay [3] deals with advanced glycation end products (AGEs). In words: Bovine serum albumin glycation. It is filed as biochemical. The settings on record: BSA 1 mg mL–1, 0.5 M glucose, test compound (1 mM), pH 7.4, 50 °C, 4 days; AG positive control 100 μM. The method, boiled down: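 BSA and glucose were incubated in 0.1 M PBS, in the dark, with or without test compound. AGE fluorescence was read at excitation 350 nm and emission 460 nm. Percent inhibition was calculated from the glucose-dependent fluorescence increase (BSA ± glucose), compared with the BSA + glucose signal with or without test compound. A vehicle served as the negative control. Values are mean ± S.E.M. of three independent incubations, with Student t-test vs aminoguanidine.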

The target of assay [4] is ALR1 (Bos taurus, UniProt Q3ZCJ2). In words: ALR1 in vitro enzyme inhibition assay. In kind it is biochemical, calf. An outline of the steps: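 Enzyme in sodium phosphate buffer pH 6.2, preincubated 10 min at 32 °C with test compound and substrate, without NADPH. Reaction started with NADPH and followed for 5 min. Absorbance read before and after cofactor addition gives % inhibition. Compound dissolved in DMSO and diluted in water to 0.1% DMSO in assay. Valproic acid is the standard. IC50 from nonlinear regression of log concentration vs remaining activity.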

The term IC50 denotes the point on the concentration scale where inhibition reaches its midpoint. A high value points to weaker potency in that assay.

Chain of ALR1 (Q3ZCJ2 whole entry): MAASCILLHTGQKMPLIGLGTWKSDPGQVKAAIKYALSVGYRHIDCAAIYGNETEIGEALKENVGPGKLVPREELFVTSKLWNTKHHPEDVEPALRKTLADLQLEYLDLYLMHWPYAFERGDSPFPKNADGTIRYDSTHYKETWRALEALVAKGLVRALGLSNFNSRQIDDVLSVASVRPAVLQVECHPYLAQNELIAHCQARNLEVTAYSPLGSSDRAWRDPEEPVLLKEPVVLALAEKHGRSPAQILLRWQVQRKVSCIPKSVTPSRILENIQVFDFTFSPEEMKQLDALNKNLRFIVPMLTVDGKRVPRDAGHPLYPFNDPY

Consider `Cc1ccc(O)c(C=NNC(=S)Nc2ccc(Br)cc2)c1` [3g, N-(4-Bromophenyl)-2-(2-hydroxy-5-methylbenzylidene)hydrazinecarbothioamide], for which the “% FRSA (percent free-radical scavenging activity)” value in assay [1] was found to be 53.56%. Further, in assay [2], the IC50 was determined as 8.37 ± 0.062 µM; the “selectivity of inhibition, ALR2 versus ALR1 (in words)” value (shortened to “selectivity of inhibition”) is “strong and selective inhibition of ALR2”. For the same compound, the “% inhibition of AGEs (advanced glycation end-product formation)” value (“% inhibition of AGEs” for short) in assay [3] amounted to 51.33%.
`Cc1ccc(O)c(C=NNC(=S)NCc2ccccc2)c1` [3e, N-Benzyl-2-(2-hydroxy-5-methylbenzylidene)hydrazinecarbothioamide]: the “% FRSA (percent free-radical scavenging activity)” value in assay [1] came out at 65.66%. Further, the “% inhibition of AGEs” value in assay [3] was determined as 56.73%.
As for `Cc1ccc(O)c(C=NNC(=S)NCCc2ccccc2)c1` [3o, 2-(2-Hydroxy-5-methylbenzylidene)-N-phenethylhydrazinecarbothioamide], the “% FRSA (percent free-radical scavenging activity)” value in assay [1] worked out at 68.56%. Further, in assay [2], the IC50 came to 12.15 ± 0.083 µM; the “selectivity of inhibition” value is “strong and selective inhibition of ALR2”.
On to `Cc1ccc(O)c(C=NNC(=S)Nc2cccc(F)c2)c1` [3k, N-(3-Fluorophenyl)-2-(2-hydroxy-5-methylbenzylidene)hydrazinecarbothioamide], for which the “% FRSA (percent free-radical scavenging activity)” value in assay [1] came to 53.88%. Besides, in assay [2], the midpoint of inhibition, the IC50, lay at 14.03 ± 0.047 µM; the “selectivity of inhibition” value is “strong and selective inhibition of ALR2”.
`Cc1ccc(NC(=S)NN=Cc2cc(C)ccc2O)cc1` [3h, 2-(2-Hydroxy-5-methylbenzylidene)-N-(p-tolyl)hydrazinecarbothioamide] gave an IC50 in assay [4] of 15.8 ± 0.027 µM. Further, in assay [1], the “% FRSA (percent free-radical scavenging activity)” value was 64.94%. In assay [2], half-maximal inhibition (IC50) was put at 3.8 ± 0.072 µM; the “selectivity of inhibition” value was “strong but nonselective inhibition of ALR1 and ALR2”.
As for `Cc1ccc(NC(=S)NN=Cc2cc(C)ccc2O)c(C)c1` [3b, N-(2,4-Dimethylphenyl)-2-(2-hydroxy-5-methylbenzylidene)hydrazinecarbothioamide], the “% FRSA (percent free-radical scavenging activity)” value in assay [1] is 63.24%. Besides, in assay [2], it took 2.55 ± 0.021 µM to reach half-maximal inhibition (IC50); the “selectivity of inhibition” value was “strong and selective inhibition of ALR2”. In assay [3], the “% inhibition of AGEs” value stood at 50.78%.
Take `Cc1ccc(O)c(C=NNC(=S)Nc2ccc(Cl)cc2)c1` [3l, N-(4-Chlorophenyl)-2-(2-hydroxy-5-methylbenzylidene)hydrazinecarbothioamide]: the “% FRSA (percent free-radical scavenging activity)” value in assay [1] was 62.44%. Further, in assay [2], half-maximal inhibition (IC50) was put at 3.8 ± 0.027 µM; the “selectivity of inhibition” value was “strong and selective inhibition of ALR2”. Further, the “% inhibition of AGEs” value in assay [3] is recorded as 56.61%.
Take `Cc1ccc(O)c(C=NNC(=S)Nc2ccccc2C)c1` [3m, 2-(2-Hydroxy-5-methylbenzylidene)-N-(o-tolyl)hydrazinecarbothioamide]: it took 4.57 ± 0.076 µM to reach half-maximal inhibition in assay [4] (IC50). Further, the “% FRSA (percent free-radical scavenging activity)” value in assay [1] is reported as 63.87%. For the same compound, in assay [2], the IC50 turned out to be 1.96 ± 0.029 µM; the “selectivity of inhibition” value is “strong but nonselective inhibition of ALR1 and ALR2”. Besides, the “% inhibition of AGEs” value in assay [3] is recorded as 53.08%.
On to `Cc1ccc(O)c(C=NNC(=S)Nc2ccc(C(C)C)cc2)c1` [3n, 2-(2-Hydroxy-5-methylbenzylidene)-N-(4-isopropylphenyl)hydrazinecarbothioamide], for which the “% FRSA (percent free-radical scavenging activity)” value in assay [1] stood at 55.93%. Also, in assay [2], the IC50 came out at 3.11 ± 0.038 µM; the “selectivity of inhibition” value was “strong and selective inhibition of ALR2”. For the same compound, the “% inhibition of AGEs” value in assay [3] is given as 68.66%.
As for `Cc1ccc(O)c(C=NNC(=S)Nc2ccccc2)c1` [3a, 2-(2-Hydroxy-5-methylbenzylidene)-N-phenylhydrazinecarbothioamide], the IC50 in assay [4] was 5.13 ± 0.037 µM. The “% FRSA (percent free-radical scavenging activity)” value in assay [1] is reported as 56.78%. Further, in assay [2], the IC50 stood at 4.99 ± 0.035 µM; the “selectivity of inhibition” value was “strong but nonselective inhibition of ALR1 and ALR2”. For the same compound, in assay [3], the “% inhibition of AGEs” value was 59.12%.
In the case of `Cc1ccc(O)c(C=NNC(=S)Nc2ccc(F)cc2F)c1` [3j, N-(2,4-Difluorophenyl)-2-(2-hydroxy-5-methylbenzylidene)hydrazinecarbothioamide], in assay [1], the “% FRSA (percent free-radical scavenging activity)” value was 66.57%. In addition, in assay [2], half-maximal inhibition (IC50) was put at 4.95 ± 0.066 µM; the “selectivity of inhibition” value was “strong and selective inhibition of ALR2”. In addition, the “% inhibition of AGEs” value in assay [3] amounted to 61.60%.
With `N=C(N)NN` [6-AG, 6-Aminoguanidine, reference compound], the “% inhibition of AGEs” value in assay [3] was 79.34%.
As for `Cc1ccc(O)c(C=NNC(=S)Nc2ccc(N(C)C)cc2)c1` [3p, N-(4-(Dimethylamino)phenyl)-2-(2-hydroxy-5-methylbenzylidene)hydrazinecarbothioamide], in assay [1], the “% FRSA (percent free-radical scavenging activity)” value was 71.53%. For the same compound, in assay [2], the midpoint of inhibition, the IC50, lay at 10.67 ± 0.064 µM; the “selectivity of inhibition” value was “strong and selective inhibition of ALR2”. In addition, the “% inhibition of AGEs” value in assay [3] came to 64.81%.
On to `Cc1ccc(O)c(C=NNC(=S)Nc2c(C)cccc2C)c1` [3i, N-(2,6-Dimethylphenyl)-2-(2-hydroxy-5-methylbenzylidene)hydrazinecarbothioamide], for which inhibition in assay [4] was half-maximal at 2.14 ± 0.031 µM (IC50). Further, in assay [1], the “% FRSA (percent free-radical scavenging activity)” value came out at 71.34%. Moreover, in assay [2], half-maximal inhibition (IC50) required 2.06 ± 0.057 µM; the “selectivity of inhibition” value was “strong but nonselective inhibition of ALR1 and ALR2”. The “% inhibition of AGEs” value in assay [3] was determined as 64.41%.
For the compound `Cc1ccc(O)c(C=NNC(=S)NC2CCCCC2)c1` [3f, N-Cyclohexyl-2-(2-hydroxy-5-methylbenzylidene)hydrazinecarbothioamide], in assay [1], the “% FRSA (percent free-radical scavenging activity)” value was 57.84%. For the same compound, the “% inhibition of AGEs” value in assay [3] came to 59.86%.
For `COc1cccc(NC(=S)NN=Cc2cc(C)ccc2O)c1` [3c, 2-(2-Hydroxy-5-methylbenzylidene)-N-(3-methoxyphenyl)hydrazinecarbothioamide], the “% FRSA (percent free-radical scavenging activity)” value in assay [1] is listed as 65.67%. In assay [2], the half-inhibitory concentration (IC50) came out at 1.42 ± 0.024 µM; the “selectivity of inhibition” value is “strong and selective inhibition of ALR2”. In addition, in assay [3], the “% inhibition of AGEs” value was determined as 66.40%.
Regarding `Cc1ccc(O)c(C=NNC(=S)NCc2ccc(Cl)cc2)c1` [3d, N-(4-Chlorobenzyl)-2-(2-hydroxy-5-methylbenzylidene)hydrazinecarbothioamide], in assay [1], the “% FRSA (percent free-radical scavenging activity)” value is 61.34%. The “% inhibition of AGEs” value in assay [3] was 62.81%.

The values above are taken from article PMC9352332 (ACS Omega, 2022).
